Reference: ChEMBL document CHEMBL3860088, “Design, synthesis, and evaluation of novel porcupine inhibitors featuring a fused 3-ring system based on the 'reversed' amide scaffold” (Bioorg Med Chem, 2016)
Calls of active or inactive are those of the source. The calls are words filed in the database; no cut-off is given here.

Tests used:
[1] = biological target: T1, Protein-serine O-palmitoleoyltransferase porcupine (Homo sapiens) (UniProt Q9H237); experiment: Inhibition of porcupine in HEK293T cells transfected with pLibin-WNT3A plasmid assessed as reduction in Wnt3A secretion into cell culture medium at 0.1 uM after 48 hrs by Western blot method; assay type: cell-based; conditions: HEK-293T
T1 sequence (whole entry): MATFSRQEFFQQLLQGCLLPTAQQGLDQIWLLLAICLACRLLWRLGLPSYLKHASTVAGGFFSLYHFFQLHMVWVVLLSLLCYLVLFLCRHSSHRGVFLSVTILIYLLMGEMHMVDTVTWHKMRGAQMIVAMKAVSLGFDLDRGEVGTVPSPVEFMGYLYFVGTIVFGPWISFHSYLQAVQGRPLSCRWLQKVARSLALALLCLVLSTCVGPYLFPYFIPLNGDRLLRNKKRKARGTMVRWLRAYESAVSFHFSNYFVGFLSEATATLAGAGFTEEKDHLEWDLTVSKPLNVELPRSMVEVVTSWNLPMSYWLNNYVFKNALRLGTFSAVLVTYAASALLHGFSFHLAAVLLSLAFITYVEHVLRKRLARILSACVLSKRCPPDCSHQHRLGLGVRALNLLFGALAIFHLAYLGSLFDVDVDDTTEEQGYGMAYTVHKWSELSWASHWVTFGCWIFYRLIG
Procedure, shortened: (§1)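 Cells were HEK293T transfected with pLinbin-Wnt3A plasmid or vehicle control, then exposed to compound (0.1 µM) or left untreated. After 48 h, Western blot was run on both the cell lysate and the culture medium to follow Wnt3A.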

[2] = Intrinsic clearance in human liver microsomes at 1 uM preincubated for 10 mins followed by NADPH addition measured for 30 to 60 mins by LC-MS/MS analysis; assay type: ADME; conditions: read-out: CLH
[3] = Metabolic stability in rat plasma assessed as remaining compound levels at 1 uM after 8 hrs by LC-MS/MS analysis; assay type: ADME, cell-free; conditions: read-out: Stability
[4] = Chemical stability in simulated gastric fluid assessed as remaining compound levels at 200 uM at 40 degC after 24 hrs by HPLC method; assay type: ADME; conditions: read-out: Stability
Procedure, shortened: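 Test compound held at 200 µM in simulated gastric fluid, 40 °C for 24 h; remaining compound then assessed.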

[5] = Intrinsic clearance in rat liver microsomes at 1 uM preincubated for 10 mins followed by NADPH addition measured for 30 to 60 mins by LC-MS/MS analysis; assay type: ADME; conditions: read-out: CLH
[6] = Half life in rat liver microsomes at 1 uM preincubated for 10 mins followed by NADPH addition measured for 30 to 60 mins by LC-MS/MS analysis; assay type: ADME
[7] = Half life in human liver microsomes at 1 uM preincubated for 10 mins followed by NADPH addition measured for 30 to 60 mins by LC-MS/MS analysis; assay type: ADME
[8] = Effect on Wnt3A level in HEK293T cells transfected with pLibin-WNT3A plasmid at 0.1 uM after 48 hrs by Western blot method; assay type: ADME, cell-based; conditions: human, hek-293t; procedure, shortened: as §1
[9] = Intrinsic clearance in mouse liver microsomes at 1 uM preincubated for 10 mins followed by NADPH addition measured for 30 to 60 mins by LC-MS/MS analysis; assay type: ADME; conditions: read-out: CLH
[10] = Half life in mouse liver microsomes at 1 uM preincubated for 10 mins followed by NADPH addition measured for 30 to 60 mins by LC-MS/MS analysis; assay type: ADME
[11] = biological target: T2, Protein-serine O-palmitoleoyltransferase porcupine (Mus musculus, UniProt Q9JJJ7); experiment: Inhibition of porcupine in mouse L Wnt3A cells co-cultured with HEK293 cells after 48 hrs by Super-top flash reporter gene assay; assay type: cell-based
T2 sequence (Q9JJJ7 whole entry): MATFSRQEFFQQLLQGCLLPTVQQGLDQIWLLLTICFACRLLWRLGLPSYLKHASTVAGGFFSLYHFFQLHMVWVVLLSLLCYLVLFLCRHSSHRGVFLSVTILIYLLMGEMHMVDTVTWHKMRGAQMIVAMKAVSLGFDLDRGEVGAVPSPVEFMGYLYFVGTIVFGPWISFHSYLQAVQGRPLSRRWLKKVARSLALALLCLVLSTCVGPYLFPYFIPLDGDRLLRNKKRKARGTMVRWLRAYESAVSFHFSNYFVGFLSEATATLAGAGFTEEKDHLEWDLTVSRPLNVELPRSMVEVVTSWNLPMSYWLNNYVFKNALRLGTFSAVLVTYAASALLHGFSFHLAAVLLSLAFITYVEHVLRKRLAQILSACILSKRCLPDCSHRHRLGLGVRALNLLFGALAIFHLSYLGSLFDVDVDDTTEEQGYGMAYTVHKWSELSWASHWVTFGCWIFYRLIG
Procedure, shortened: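 Readout was luminescence inhibition in a co-culture of Wnt-producing LWnt3A cells with Wnt-responding HEK293 cells. Values are geometric means of at least two runs ± SEM, with a reference inhibitor run as a standard in every assay.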

CYP2D6 = CYP2D6 (Homo sapiens, UniProt P10635); experiment: Inhibition of CYP2D6 in human liver microsomes at 10 uM using dextromethorphan as substrate preincubated for 10 mins followed by NADPH addition measured after 10 mins by LC-MS/MS analysis; assay type: ADME; conditions: probe dextromethorphan
CYP2D6, sequence (P10635 whole entry): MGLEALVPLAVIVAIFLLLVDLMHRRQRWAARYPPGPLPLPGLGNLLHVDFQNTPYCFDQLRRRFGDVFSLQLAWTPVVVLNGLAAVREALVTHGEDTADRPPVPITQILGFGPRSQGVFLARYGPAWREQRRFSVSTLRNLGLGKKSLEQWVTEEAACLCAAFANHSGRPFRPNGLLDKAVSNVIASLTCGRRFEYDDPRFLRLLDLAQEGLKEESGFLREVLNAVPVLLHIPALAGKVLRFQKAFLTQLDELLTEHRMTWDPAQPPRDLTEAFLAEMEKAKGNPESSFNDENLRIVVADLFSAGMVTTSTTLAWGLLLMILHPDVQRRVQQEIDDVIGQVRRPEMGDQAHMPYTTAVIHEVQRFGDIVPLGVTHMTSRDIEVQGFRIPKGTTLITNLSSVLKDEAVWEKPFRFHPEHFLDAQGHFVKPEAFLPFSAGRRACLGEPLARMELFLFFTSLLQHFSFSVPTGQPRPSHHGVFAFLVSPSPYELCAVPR

CYP2C19 = CYP2C19 (Homo sapiens, UniProt P33261); experiment: Inhibition of CYP2C19 in human liver microsomes at 10 uM preincubated for 10 mins followed by NADPH addition measured after 10 mins by LC-MS/MS analysis; assay type: ADME
CYP2C19, sequence (P33261 whole entry): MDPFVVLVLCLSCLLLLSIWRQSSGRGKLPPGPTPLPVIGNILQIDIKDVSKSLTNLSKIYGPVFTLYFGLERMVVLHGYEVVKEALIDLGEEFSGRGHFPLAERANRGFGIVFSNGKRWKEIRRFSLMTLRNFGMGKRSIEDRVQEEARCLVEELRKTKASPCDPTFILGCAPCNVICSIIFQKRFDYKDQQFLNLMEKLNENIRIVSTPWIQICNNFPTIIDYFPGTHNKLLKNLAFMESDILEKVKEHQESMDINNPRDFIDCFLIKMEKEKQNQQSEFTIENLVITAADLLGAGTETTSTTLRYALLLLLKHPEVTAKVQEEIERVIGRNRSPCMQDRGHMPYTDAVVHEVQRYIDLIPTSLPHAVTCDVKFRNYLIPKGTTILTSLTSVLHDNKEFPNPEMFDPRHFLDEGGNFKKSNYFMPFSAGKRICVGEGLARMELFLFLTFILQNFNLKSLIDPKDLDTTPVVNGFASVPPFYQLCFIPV

CYP2C9 = CYP2C9 (Homo sapiens, UniProt P11712); experiment: Inhibition of CYP2C9 in human liver microsomes at 10 uM preincubated for 10 mins followed by NADPH addition measured after 10 mins by LC-MS/MS analysis; assay type: ADME
CYP2C9, sequence (P11712 whole entry): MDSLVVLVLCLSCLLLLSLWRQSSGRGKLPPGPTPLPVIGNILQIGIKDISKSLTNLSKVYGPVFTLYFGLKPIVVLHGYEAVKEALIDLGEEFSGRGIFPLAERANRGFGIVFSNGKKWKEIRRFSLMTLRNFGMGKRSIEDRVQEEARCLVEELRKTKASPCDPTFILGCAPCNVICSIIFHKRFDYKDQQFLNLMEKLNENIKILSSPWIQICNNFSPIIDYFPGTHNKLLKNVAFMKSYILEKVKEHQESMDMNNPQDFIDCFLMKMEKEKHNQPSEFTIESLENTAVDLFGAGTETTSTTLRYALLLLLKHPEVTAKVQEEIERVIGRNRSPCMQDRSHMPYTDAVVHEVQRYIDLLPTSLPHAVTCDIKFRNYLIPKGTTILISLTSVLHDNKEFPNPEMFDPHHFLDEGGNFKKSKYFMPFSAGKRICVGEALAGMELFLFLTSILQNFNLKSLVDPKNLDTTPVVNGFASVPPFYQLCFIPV

CYP3A4 = CYP3A4 (Homo sapiens, UniProt P08684); experiment: Inhibition of CYP3A4 in human liver microsomes at 10 uM using midazolam as substrate preincubated for 10 mins followed by NADPH addition measured after 10 mins by LC-MS/MS analysis; assay type: ADME; conditions: probe midazolam
CYP3A4, sequence (P08684 whole entry): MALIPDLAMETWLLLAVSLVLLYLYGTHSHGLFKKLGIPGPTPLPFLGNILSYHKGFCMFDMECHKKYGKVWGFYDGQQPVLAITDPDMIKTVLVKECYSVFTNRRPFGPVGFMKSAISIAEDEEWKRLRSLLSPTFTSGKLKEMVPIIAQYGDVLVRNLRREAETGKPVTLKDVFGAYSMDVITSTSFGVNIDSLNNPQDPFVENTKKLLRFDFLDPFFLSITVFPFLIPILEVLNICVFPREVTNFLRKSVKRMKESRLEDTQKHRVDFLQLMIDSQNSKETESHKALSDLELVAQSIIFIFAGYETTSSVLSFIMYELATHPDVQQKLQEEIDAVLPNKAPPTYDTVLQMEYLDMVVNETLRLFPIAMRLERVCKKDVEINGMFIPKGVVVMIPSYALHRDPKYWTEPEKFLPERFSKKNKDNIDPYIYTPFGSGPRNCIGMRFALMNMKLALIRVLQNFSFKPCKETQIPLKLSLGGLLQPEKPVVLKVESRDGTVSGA

CYP1A2 = biological target: T3, CYP1A2 (Homo sapiens, UniProt P05177); experiment: Inhibition of CYP1A2 in human liver microsomes at 10 uM preincubated for 10 mins followed by NADPH addition measured after 10 mins by LC-MS/MS analysis; assay type: ADME
T3 sequence (P05177 whole entry): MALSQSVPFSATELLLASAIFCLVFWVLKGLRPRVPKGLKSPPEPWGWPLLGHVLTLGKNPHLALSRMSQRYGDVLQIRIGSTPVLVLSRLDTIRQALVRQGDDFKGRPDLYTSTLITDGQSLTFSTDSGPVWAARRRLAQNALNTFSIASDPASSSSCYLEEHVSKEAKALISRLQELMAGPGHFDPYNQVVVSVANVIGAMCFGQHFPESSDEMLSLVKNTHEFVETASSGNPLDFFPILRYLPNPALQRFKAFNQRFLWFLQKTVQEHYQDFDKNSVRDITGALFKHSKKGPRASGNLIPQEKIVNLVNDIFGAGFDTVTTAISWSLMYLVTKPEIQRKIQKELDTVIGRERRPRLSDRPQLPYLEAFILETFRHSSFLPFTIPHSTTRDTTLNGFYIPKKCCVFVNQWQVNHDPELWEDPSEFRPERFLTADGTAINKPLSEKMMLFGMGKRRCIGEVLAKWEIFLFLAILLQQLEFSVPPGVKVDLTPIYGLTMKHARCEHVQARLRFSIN

[12] = Solubility of the compound in FaSSIF at pH 6.5 at 4 mg/ml by LC-MS/MS analysis; assay type: physicochemical
Procedure, shortened: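 HCl salt suspended at 4 mg/mL in FaSSIF (pH 6.5), shaken 1 h, then equilibrated overnight at room temperature. After centrifugation, supernatant concentration was measured by LC-MS/MS.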

SMILES: Cc1cc(-c2ccc(CNC(=O)c3ccc4c(c3)[nH]c3ccccc34)cc2)ccn1 [listing 1 of 2 here]
- inhibition [1]: Active

SMILES: Cc1cc(-c2ncc(CC(=O)Nc3ccc(-c4cnccn4)cn3)cc2C)ccn1 [WNT-974]
- CLint scaled at 1 µM [2]: 2 mL/min/kg
- remaining at 8 h, 1 µM [3]: 100%
- remaining at 24 h, 200 µM [4]: 66%
- CLint scaled at 1 µM [5]: 3 mL/min/kg
- half-life at 1 µM [6]: 12.8 h
- inhibition [1]: Active
- half-life at 1 µM [7]: 9.35 h
- Activity [8]: Non-Toxic
- CLint scaled at 1 µM [9]: 22 mL/min/kg
- half-life at 1 µM [10]: 4.62 h
- IC50 [11]: 0.9 nM

SMILES: O=C(NCc1ccc(-c2ccncc2)cc1)c1ccc2c(c1)[nH]c1ccccc12
- IC50 [11]: 18 nM

SMILES: O=C(NCc1ccc2c(c1)Cc1ccccc1-2)c1ccc(-c2cnccn2)cc1
- IC50 [11]: > 1000 nM

SMILES: Cc1cc(-c2ncc(CNC(=O)c3ccc4c5ccccc5n(C)c4c3)cc2F)ccn1
- IC50 [11]: 175 nM

SMILES: Cc1cc(-c2ncc(CNC(=O)c3ccc4c(c3)C(F)(F)c3ccccc3-4)cc2F)ccn1
- IC50 [11]: 16 nM

SMILES: Cc1cc(-c2ccc(CNC(=O)c3ccc4c(c3)oc3ccccc34)cc2)ccn1
- IC50 [11]: 9.1 nM

SMILES: O=C(NCc1ccc2cnccc2c1)c1ccc2c(c1)[nH]c1ccccc12
- IC50 [11]: 207 nM

SMILES: Cc1cn(-c2ccc(CNC(=O)c3ccc4c(c3)[nH]c3ccccc34)cc2)cn1
- IC50 [11]: 119 nM

SMILES: O=C(NCc1ccc(-n2ccnc2)cc1)c1ccc2c(c1)[nH]c1ccccc12
- IC50 [11]: 314 nM

SMILES: Cc1cc(-c2ccc(CNC(=O)c3ccc4c(c3)[nH]c3ccccc34)nc2)ccn1
- IC50 [11]: 18 nM

SMILES: O=C(NCc1ccc2c(c1)Cc1ccccc1-2)c1ccc(-c2ccccc2)cc1
- IC50 [11]: > 1000 nM

SMILES: Cc1cc(-c2ccc(CNC(=O)c3ccc4c(c3)[nH]c3ccccc34)cn2)ccn1
- IC50 [11]: 6.2 nM

SMILES: Cn1nccc1-c1ccc(CNC(=O)c2ccc3c(c2)[nH]c2ccccc23)cc1
- IC50 [11]: 130 nM

SMILES: Cc1cc(-c2ncc(CNC(=O)c3ccc4c(c3)Cc3ccccc3-4)cc2F)ccn1
- IC50 [11]: 9.2 nM

SMILES: Cc1cc(-c2ncc(CNC(=O)c3ccc4c(c3)[nH]c3ccccc34)cc2F)ccn1 [listing 1 of 2 here]
- CLint scaled at 1 µM [2]: 57 mL/min/kg
- remaining at 8 h, 1 µM [3]: 100%
- inhibition at 10 min, 10 µM (CYP2D6): 37%
- remaining at 24 h, 200 µM [4]: 100%
- inhibition at 10 min, 10 µM (CYP2C19): 59%
- inhibition at 10 min, 10 µM (CYP2C9): 31%
- CLint scaled at 1 µM [5]: 24 mL/min/kg
- half-life at 1 µM [6]: 1.33 h
- half-life at 1 µM [7]: 0.517 h
- inhibition at 10 min, 10 µM (CYP3A4): 69%
- Activity [8]: Non-Toxic
- CLint scaled at 1 µM [9]: 109 mL/min/kg
- inhibition at 10 min, 10 µM (CYP1A2): 73%
- half-life at 1 µM [10]: 0.917 h
- IC50 [11]: 0.5 nM

SMILES: Cc1cc(-c2ccc(CNC(=O)c3ccc(-c4ccccc4)cc3)cc2)ccn1
- IC50 [11]: 1 nM

SMILES: Cc1cc(-c2ncc(CNC(=O)c3ccc4c(c3)[nH]c3ccccc34)cc2F)ccn1 [listing 2 of 2 here]
- inhibition [1]: Active

SMILES: Cc1cc(-c2ncc(CNC(=O)c3ccc4c(c3)C(=O)c3ccccc3-4)cc2F)ccn1
- IC50 [11]: 44 nM

SMILES: Cc1cc(-c2ccc(CNC(=O)c3ccc4c5ccccc5n(C)c4c3)cc2)ccn1
- IC50 [11]: > 1000 nM

SMILES: Cc1cc(-c2ncc(CNC(=O)c3ccc4c(c3)[nH]c3ccccc34)cc2F)ccn1.Cl
- solubility [12]: 1.24 µM

SMILES: Cc1cc(-c2ncc(CNC(=O)c3ccc4c(c3)oc3ccccc34)cc2F)ccn1
- IC50 [11]: 3.1 nM

SMILES: Cc1cc(-c2ccc(CNC(=O)c3ccc4c(c3)C(=O)c3ccccc3-4)cc2)ccn1
- IC50 [11]: 85 nM

SMILES: Cc1cc(-c2ccc(CNC(=O)c3ccc4c(c3)[nH]c3ccccc34)cc2)ccn1.Cl
- solubility [12]: 0.16 µM

SMILES: Cc1cc(-c2ncc(CNC(=O)c3ccc4c(c3)[nH]c3ccccc34)cc2C)ccn1
- IC50 [11]: 10 nM

SMILES: Cc1cc(-c2ccc(CNC(=O)c3ccc4c(c3)Cc3ccccc3-4)cc2)ccn1
- IC50 [11]: 35 nM

SMILES: O=C(NCc1ccc2c(c1)oc1ccccc12)c1ccc(-c2cnccn2)cc1
- IC50 [11]: 701 nM

SMILES: N#Cc1ccc2cc(CNC(=O)c3ccc4c(c3)[nH]c3ccccc34)ccc2c1
- IC50 [11]: 13 nM

SMILES: Cc1cc(-c2ccc(CNC(=O)c3ccc4c(c3)C(F)(F)c3ccccc3-4)cc2)ccn1
- IC50 [11]: 60 nM

SMILES: Cc1cc(-c2ccc(CNC(=O)c3ccc4c(c3)[nH]c3ccccc34)cc2)ccn1 [listing 2 of 2 here]
- CLint scaled at 1 µM [2]: 59 mL/min/kg
- remaining at 8 h, 1 µM [3]: 100%
- inhibition at 10 min, 10 µM (CYP2D6): 9%
- remaining at 24 h, 200 µM [4]: 100%
- inhibition at 10 min, 10 µM (CYP2C19): 8%
- inhibition at 10 min, 10 µM (CYP2C9): -22%
- CLint scaled at 1 µM [5]: 7 mL/min/kg
- half-life at 1 µM [6]: 4.62 h
- half-life at 1 µM [7]: 0.5 h
- inhibition at 10 min, 10 µM (CYP3A4): 7%
- Activity [8]: Non-Toxic
- CLint scaled at 1 µM [9]: 141 mL/min/kg
- inhibition at 10 min, 10 µM (CYP1A2): 64%
- half-life at 1 µM [10]: 0.717 h
- IC50 [11]: 7.5 nM
